Experimental data reported in ChEMBL document CHEMBL4266041, “Hydroxybiphenylamide GroEL/ES Inhibitors Are Potent Antibacterials against Planktonic and Biofilm Forms of Staphylococcus aureus” (J Med Chem, 2018).

Assays:
E. coli GroEL/ES [1] = biological target: T1, E. coli GroEL/ES (Escherichia coli, UniProt P0A6F5); test: Inhibition of Escherichia coli GroEL expressed in Escherichia coli DH5alpha/Escherichia coli GroES expressed in Escherichia coli BL21 (DE3) assessed as reduction in GroEL/GroES-mediated denatured MDH refolding after 20 to 40 mins by spectrometric analysis
How it was run: (§1)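 Uses E. coli GroEL/ES with a denatured MDH or rhodanese reporter. GroEL first forms a binary complex with the denatured reporter. Refolding is started by adding ATP and GroES, then reporter enzyme activity is read. DMSO is the negative control. IC50 values from replicate curves are log-averaged after ROUT outlier screening.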

E. coli GroEL/ES [2] = biological target: T1, E. coli GroEL/ES; test: Inhibition of Escherichia coli GroEL expressed in Escherichia coli DH5alpha/Escherichia coli GroES expressed in Escherichia coli BL21 (DE3) assessed as reduction in GroEL/GroES-mediated denatured rhodanese refolding after 45 mins by spectrometric analysis; how it was run: as §1
Staphylococcus aureus [3] = test: Antibacterial activity against Staphylococcus aureus ATCC 25923 after 6 to 8 hrs by bacterial proliferation assay; format: functional, organism-based
[4] = biological target: T2, Thiosulfate sulfurtransferase (Homo sapiens, UniProt Q16762); test: Inhibition of refolded rhodanese (unknown origin) preincubated with Escherichia coli GroEL/GroES for 60 mins in absence of compound followed by compound addition by spectrometric analysis
T2 sequence (Q16762 whole entry): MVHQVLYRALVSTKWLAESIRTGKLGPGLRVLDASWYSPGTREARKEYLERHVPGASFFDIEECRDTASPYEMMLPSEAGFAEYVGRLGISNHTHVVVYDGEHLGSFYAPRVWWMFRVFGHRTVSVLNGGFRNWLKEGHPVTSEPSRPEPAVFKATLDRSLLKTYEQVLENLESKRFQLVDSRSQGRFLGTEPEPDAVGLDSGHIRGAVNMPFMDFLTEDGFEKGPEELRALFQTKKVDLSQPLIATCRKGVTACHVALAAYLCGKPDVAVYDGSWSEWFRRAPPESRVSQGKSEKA

[5] = Inhibition of refolded MDH (unknown origin) preincubated with Escherichia coli GroEL/GroES for 45 mins in absence of compound followed by compound addition and measured for 20 to 35 mins by spectrometric analysis
Enterococcus faecium = test: Antibacterial activity against Enterococcus faecium ATCC 19434 after 24 hrs by bacterial proliferation assay; format: functional, organism-based; conditions: ATCC 19434, 24 h
Staphylococcus aureus [6] = test: Antibacterial activity against methicillin-resistant Staphylococcus aureus ATCC BAA-44 after 6 to 8 hrs by bacterial proliferation assay; format: functional, organism-based; conditions: Staphylococcus aureus, ATCC BAA-44
Klebsiella pneumoniae = test: Antibacterial activity against Klebsiella pneumoniae ATCC 13883 after 6 to 8 hrs by bacterial proliferation assay; format: functional, organism-based
How it was run: (§2)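 Bacterial growth inhibition in liquid culture. The highest concentration tested was 100 µM. The mean was back-calculated from the average log value. Values above the top concentration were set 0.1 log unit higher.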

Acinetobacter baumannii = test: Antibacterial activity against Acinetobacter baumannii ATCC 19606 after 24 hrs by bacterial proliferation assay; format: functional, organism-based; conditions: ATCC 19606 = CIP 70.34 = JCM 6841, 24 h; how it was run: as §2
Pseudomonas aeruginosa = test: Antibacterial activity against Pseudomonas aeruginosa ATCC 10145 after 24 hrs by bacterial proliferation assay; format: functional, organism-based; conditions: ATCC 10145, 24 h; how it was run: as §2
Enterobacter cloacae = test: Antibacterial activity against Enterobacter cloacae subsp. cloacae ATCC 13047 after 24 hrs by bacterial proliferation assay; format: functional, organism-based; conditions: subsp. cloacae ATCC 13047, 24 h; how it was run: as §2
HSP60/HSP10 = HSP60/HSP10 (Homo sapiens, UniProt P10809); test: Inhibition of human N-terminal octa-His-tagged HSP60 expressed in Escherichia coli Rosetta(DE3) pLysS/human HSP10 expressed in Escherichia coli Rosetta(DE3) assessed as reduction in HSP60/HSP10-mediated denatured MDH refolding after 40 to 60 mins by spectrometric analysis
How it was run: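 Human HSP60/10 refolding of denatured MDH, run the same way as the GroEL/ES-dMDH assay. A binary complex of chaperonin and denatured MDH is formed, and refolding is started with ATP and HSP10. MDH activity is the read-out. DMSO is the negative control. IC50 values from replicate curves are log-averaged after ROUT outlier screening.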

[7] = Cytotoxicity against human THLE3 cells assessed as reduction in cell viability after 48 hrs by Alamar Blue reporter assay; conditions: 48 h
HEK293 = test: Cytotoxicity against HEK293 cells assessed as reduction in cell viability after 48 hrs by Alamar Blue reporter assay; conditions: human, hek293, 48 h

T1 sequence (P0A6F5 whole entry, looked up): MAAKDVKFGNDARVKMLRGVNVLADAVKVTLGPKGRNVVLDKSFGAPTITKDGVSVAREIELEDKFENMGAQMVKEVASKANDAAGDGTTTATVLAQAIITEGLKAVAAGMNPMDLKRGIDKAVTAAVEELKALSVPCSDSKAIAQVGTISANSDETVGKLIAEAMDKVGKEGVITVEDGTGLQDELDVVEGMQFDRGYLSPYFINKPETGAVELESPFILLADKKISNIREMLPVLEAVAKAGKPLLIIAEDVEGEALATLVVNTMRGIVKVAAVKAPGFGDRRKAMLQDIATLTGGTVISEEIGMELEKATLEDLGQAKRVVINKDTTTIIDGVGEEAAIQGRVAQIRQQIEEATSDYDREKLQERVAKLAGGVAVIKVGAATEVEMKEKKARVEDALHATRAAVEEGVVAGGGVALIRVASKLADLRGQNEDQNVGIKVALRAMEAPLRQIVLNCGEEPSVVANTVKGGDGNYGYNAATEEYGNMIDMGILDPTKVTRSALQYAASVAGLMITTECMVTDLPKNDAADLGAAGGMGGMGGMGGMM
Chain of HSP60/HSP10 (P10809 whole entry): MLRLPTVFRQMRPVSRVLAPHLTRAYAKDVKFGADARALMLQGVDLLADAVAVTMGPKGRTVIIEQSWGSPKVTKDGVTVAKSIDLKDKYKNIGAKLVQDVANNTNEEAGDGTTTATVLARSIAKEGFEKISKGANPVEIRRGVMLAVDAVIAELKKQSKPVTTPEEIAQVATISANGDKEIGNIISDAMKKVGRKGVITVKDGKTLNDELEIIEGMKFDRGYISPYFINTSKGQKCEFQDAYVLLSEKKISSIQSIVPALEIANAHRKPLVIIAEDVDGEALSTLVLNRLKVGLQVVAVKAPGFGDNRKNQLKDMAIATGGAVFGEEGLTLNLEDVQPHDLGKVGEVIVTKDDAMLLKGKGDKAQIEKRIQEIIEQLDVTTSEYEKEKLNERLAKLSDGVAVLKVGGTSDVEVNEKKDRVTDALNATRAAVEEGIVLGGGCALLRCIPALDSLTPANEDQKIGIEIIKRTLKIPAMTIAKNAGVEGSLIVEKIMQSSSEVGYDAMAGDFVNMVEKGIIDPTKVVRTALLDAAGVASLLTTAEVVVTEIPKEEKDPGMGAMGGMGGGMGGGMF
Chain of HSP60/HSP10 (P61604 whole entry, further chain): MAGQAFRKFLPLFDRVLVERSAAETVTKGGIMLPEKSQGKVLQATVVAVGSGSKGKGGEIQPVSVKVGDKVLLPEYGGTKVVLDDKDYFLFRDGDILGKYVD

Row | SMILES | IC50 (E. coli GroEL/ES [1]) [µM] | IC50 (E. coli GroEL/ES [2]) [µM] | EC50 (Staphylococcus aureus [3]) [µM] | IC50 [4] [µM] | IC50 [5] [µM] | EC50 (Enterococcus faecium) [µM] | EC50 (Staphylococcus aureus [6]) [µM] | EC50 (Klebsiella pneumoniae) [µM] | EC50 (Acinetobacter baumannii) [µM] | EC50 (Pseudomonas aeruginosa) [µM] | EC50 (Enterobacter cloacae) [µM] | IC50 (HSP60/HSP10) [µM] | CC50 [7] [µM] | CC50 (HEK293) [µM]
1 | O=C(Nc1ccccc1)c1cccc(Br)c1 | > 100 | > 100 | > 100 | > 100 | > 63 | > 100 | > 100 | > 100 | > 100 | > 100 | > 100 | > 100 | > 100 | > 100
2 | O=C(Nc1cccc(Cl)c1)c1cccc(Br)c1 | > 100 | > 100 | 47 | > 100 | > 63 | > 100 | 68 | > 100 | > 100 | > 100 | > 100 | > 100 | 50 | 51
3 | COc1c(Br)cc(Br)cc1C(=O)Nc1cccc(Cl)c1 | > 100 | > 100 | 46 | > 100 | > 63 | > 100 | > 100 | > 100 | > 100 | > 100 | > 100 | > 100 | > 100 | > 100
4 | COc1c(Br)cccc1C(=O)Nc1ccccc1 | > 100 | > 100 | > 100 | > 100 | > 63 | > 100 | > 100 | > 100 | > 100 | > 100 | > 100 | > 100 | > 100 | > 100
5 | COc1c(Br)cccc1C(=O)Nc1ccc(Sc2nc3ccccc3s2)cc1 | > 100 | > 100 | > 100 | > 100 | > 63 | > 100 | > 100 | > 100 | > 100 | > 100 | > 100 | > 100 | > 100 | > 100
6 | COc1ccc(Br)cc1C(=O)Nc1ccc(Sc2nc3ccccc3s2)c(Cl)c1 | > 100 | > 100 | > 100 | > 100 | > 63 | > 100 | > 100 | > 100 | > 100 | > 100 | > 100 | > 100 | > 100 | > 100
7 | O=C(Nc1ccccc1)c1cccc(Br)c1O | > 100 | > 100 | 6.4 | > 100 | > 63 | > 100 | 10 | > 100 | > 100 | > 100 | > 100 | > 100 | 56 | 82
8 | O=C(Nc1ccccc1)c1cc(Br)ccc1O | > 100 | > 100 | 2.8 | > 100 | > 63 | > 100 | 4.1 | 78 | > 100 | > 100 | > 100 | > 100 | 16 | 35
9 | COc1ccccc1C(=O)Nc1cccc(Cl)c1 | > 100 | > 100 | > 100 | > 100 | > 63 | > 100 | > 100 | > 100 | > 100 | > 100 | > 100 | > 100 | > 100 | > 100
10 | COc1ccc(Br)cc1C(=O)Nc1cccc(Cl)c1 | > 100 | > 100 | > 100 | > 100 | > 63 | > 100 | > 100 | > 100 | > 100 | > 100 | > 100 | > 100 | 94 | > 100
11 | O=C(Nc1ccc(Sc2nc3ccccc3s2)c(Cl)c1)c1ccccc1O | 42 | 63 | 0.31 | > 100 | > 63 | 64 | 0.45 | > 100 | > 100 | > 100 | > 100 | > 100 | 34 | –
12 | O=C(Nc1ccc(Sc2nc3ccccc3s2)cc1)c1cccc(Br)c1O | 33 | 14 | 0.76 | > 100 | > 63 | 11 | 1.1 | > 100 | 12 | > 100 | > 100 | – | 36 | 71
13 | CO[C@H]1/C=C/O[C@@]2(C)Oc3c(C)c(O)c4c(O)c(c(/C=N/N5CCN(C)CC5)c(O)c4c3C2=O)NC(=O)/C(C)=C\C=C\[C@H](C)[C@H](O)[C@@H](C)[C@@H](O)[C@@H](C)[C@H](OC(C)=O)[C@@H]1C [RIFAMPIN] | > 100 | > 100 | < 0.05 | > 100 | > 63 | 0.13 | 0.23 | 11 | 1.3 | 7.8 | 8.8 | > 100 | – | –
